Experimental data taken from ChEMBL document CHEMBL1772978, “Exploration of the activity of 7-pyrrolidino-8-methoxyisothiazoloquinolones against methicillin-resistant Staphylococcus aureus (MRSA)” (J Med Chem, 2011).
Converted amounts (≈) assume the structure as drawn.

Assays:
[1] = tested on: Staphylococcus aureus; experiment: Ratio of vancomycin MIC to compound MIC for methicillin-resistant Staphylococcus aureus clinical isolate; format: functional
[2] = tested on: Staphylococcus aureus; experiment: Ratio of levofloxacin MIC to compound MIC for methicillin-resistant Staphylococcus aureus clinical isolate; format: functional
[3] = Inhibition of Staphylococcus aureus topoisomerase 4 Ser80Phe mutant-mediated decatenation of kDNA after 30 mins by gel electrophoresis assay
[4] = tested on: Staphylococcus aureus; experiment: Antibacterial activity against methicillin- and quinolone-resistant Staphylococcus aureus ATCC700699 after 24 hrs by microdilution method; format: functional; details: ATCC700699, 24 h
Method in brief: (§1)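 Broth microdilution; MIC read as the lowest compound concentration that prevents visible bacterial growth after incubation at 37 °C for 18–24 h, and expressed in μg/mL.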

[5] = tested on: DNA gyrase subunit A (Staphylococcus aureus), P20831 [S84L]; experiment: Ratio of ciprofloxacin IC50 to compound IC50 for Staphylococcus aureus DNA gyrase Ser84Leu mutant
[6] = tested on: Staphylococcus aureus; experiment: Antibacterial activity against methicillin-resistant Staphylococcus aureus clinical isolate after 24 hrs by microdilution method; format: functional; method in brief: as §1
[7] = Inhibition of wild-type Staphylococcus aureus topoisomerase 4-mediated decatenation of kDNA after 30 mins by gel electrophoresis assay
[8] = tested on: Escherichia coli; experiment: Antibacterial activity against Escherichia coli ATCC25922 after 24 hrs by microdilution method; format: functional; details: ATCC25922, 24 h
Method in brief: (§2)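 MIC taken as the lowest concentration with no visible bacterial growth after 18-24 h at 37 °C, given in μg/mL; modal value of multiple experiments.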

[9] = tested on: Staphylococcus aureus; experiment: Antibacterial activity against methicillin-sensitive Staphylococcus aureus ATCC 29213 after 24 hrs by microdilution method; format: functional; details: ATCC 29213, 24 h; method in brief: as §2
[10] = tested on: Staphylococcus aureus; experiment: Ratio of ciprofloxacin IC50 to compound IC50 for Staphylococcus aureus topoisomerase 4 Ser80Phe mutant
[11] = biological target: DNA gyrase (Staphylococcus aureus, UniProt P0A0K8+P20831); experiment: Inhibition of wild-type Staphylococcus aureus DNA gyrase assessed as inhibition of supercoiling of pBR322 DNA after 60 min by gel electrophoresis assay; format: protein-complex assay
[12] = biological target: DNA gyrase subunit A (Staphylococcus aureus, UniProt P20831, S84L); experiment: Inhibition of Staphylococcus aureus DNA gyrase Ser84Leu mutant assessed as inhibition of supercoiling of pBR322 DNA after 60 min by gel electrophoresis assay
[13] = tested on: Staphylococcus aureus; experiment: Antibacterial activity against methicillin-resistant Staphylococcus aureus ATCC 700699 after 24 hrs by microdilution method; format: functional; details: ATCC700699, 24 h; method in brief: as §1
[14] = Cytotoxicity against human Hep2 cells after 72 hrs by alamar blue assay; format: cell-based; details: HEp-2 cells
[15] = tested on: Staphylococcus aureus; experiment: Ratio of ciprofloxacin IC50 to compound IC50 for wild-type Staphylococcus aureus topoisomerase 4
[16] = biological target: DNA gyrase (Staphylococcus aureus) (UniProt P0A0K8+P20831); experiment: Ratio of ciprofloxacin IC50 to compound IC50 for wild-type Staphylococcus aureus DNA gyrase; format: protein-complex assay

| SMILES | Ratio [1] | Ratio [2] | IC50 [3] [nM] | MIC [4] [µg/mL] | Ratio [5] | MIC50 [6] [µg/mL] | MIC90 [6] [µg/mL] | IC50 [7] [nM] | MIC [8] [µg/mL] | MIC [9] [µg/mL] | Ratio [10] | IC50 [11] [nM] | IC50 [12] [nM] | MIC [13] [µg/mL] | CC50 at 72 h [14] [nM] | Ratio IC50 [15] | Ratio IC50 [16] | MIC [6] [µg/mL] |
| --- | --- | --- | --- | --- | --- | --- | --- | --- | --- | --- | --- | --- | --- | --- | --- | --- | --- | --- |
| COc1c(N2CC[C@@H](C(C)(C)N)C2)c(F)cc2c(=O)c3c(=O)[nH]sc3n(C3CC3)c12 | 4 | 256 | 600 | 0.06 (≈ 0.139 µM) | > 48 | 0.06 (≈ 0.139 µM) | 0.25 (≈ 0.578 µM) | 120 | 0.06 (≈ 0.139 µM) | 0.004 (≈ 0.00925 µM) | 95 | 680 | 4200 | 0.06 (≈ 0.139 µM) | 9000 |  |  |  |
| COc1c(N2CC[C@@H]([C@H](C)N)C2)c(F)cc2c(=O)c3c(=O)[nH]sc3n(C3CC3)c12 (mixture of isomers) |  |  | 470 | 0.06 | > 62 | 0.06 | 0.5 | 40 | 0.008 | 0.002 | 121 | 680 | 3200 | 0.06 | 6000 | 75 | 91 |  |
| CN[C@@H](C)[C@@H]1CCN(c2c(F)cc3c(=O)c4c(=O)[nH]sc4n(C4CC4)c3c2OC)C1 (mixture of isomers) |  |  | 1160 | 0.25 |  |  |  | 110 | 0.03 | 0.008 |  | 1100 | 18700 | 0.25 | 12000 |  |  |  |
| COc1c(N2CC[C@@H]([C@H](C)NCCF)C2)c(F)cc2c(=O)c3c(=O)[nH]sc3n(C3CC3)c12 (mixture of isomers) |  |  | 660 | 0.13 |  |  |  | 60 | 0.06 | 0.002 |  | 1320 | 12000 | 0.13 | 73000 |  |  |  |
| O=C(O)c1cn(C2CC2)c2cc(N3CCNCC3)c(F)cc2c1=O [CIPROFLOXACIN] |  |  | 57000 | 32 (≈ 96.6 µM) |  |  |  | 3000 |  | 0.25 (≈ 0.754 µM) |  |  |  | 32 (≈ 96.6 µM) | > 100000 |  |  |  |
| CO/N=C1\CN(c2nc3c(cc2F)c(=O)c(C(=O)O)cn3C2CC2)CC1CN (stereo unspecified) [GEMIFLOXACIN] |  |  | 9800 |  |  |  |  | 400 | 4 (≈ 10.3 µM) | 0.03 (≈ 0.077 µM) |  |  | > 200000 | 2 (≈ 5.14 µM) |  |  |  |  |
| C[C@H]1COc2c(N3CCN(C)CC3)c(F)cc3c(=O)c(C(=O)O)cn1c23.C[C@H]1COc2c(N3CCN(C)CC3)c(F)cc3c(=O)c(C(=O)O)cn1c23.O [LEVOFLOXACIN] |  |  |  |  |  | 16 | > 16 |  |  |  |  |  |  |  |  |  |  |  |
| CC(=O)NC[C@H]1CN(c2ccc(N3CCOCC3)c(F)c2)C(=O)O1 [LINEZOLID] |  |  |  |  |  | 1 (≈ 2.96 µM) | 2 (≈ 5.93 µM) |  |  |  |  |  |  |  |  |  |  | 1 (≈ 2.96 µM) |
| COc1c(N2C[C@@H]3CCCN[C@@H]3C2)c(F)cc2c(=O)c(C(=O)O)cn(C3CC3)c12 [MOXIFLOXACIN] |  |  | 11900 | 4 (≈ 9.96 µM) |  |  |  | 1000 | 0.03 (≈ 0.0747 µM) | 0.06 (≈ 0.149 µM) |  |  |  | 2 (≈ 4.98 µM) | > 100000 |  |  |  |
| Cc1onc(-c2ccccc2)c1C(=O)N[C@@H]1C(=O)N2[C@@H]1SC(C)(C)[C@@H]2C(=O)O [OXACILLIN] |  |  |  |  |  | > 16 | > 16 |  |  |  |  |  |  |  |  |  |  |  |
| CN[C@H](CC(C)C)C(=O)N[C@H]1C(=O)N[C@@H](CC(N)=O)C(=O)N[C@H]2C(=O)N[C@H]3C(=O)N[C@H](C(=O)N[C@H](C(=O)O)c4cc(O)cc(O)c4-c4cc3ccc4O)[C@H](O)c3ccc(c(Cl)c3)Oc3cc2cc(c3O[C@@H]2O[C@H](CO)[C@@H](O)[C@H](O)[C@H]2O[C@H]2C[C@](C)(N)[C@H](O)[C@H](C)O2)Oc2ccc(cc2Cl)[C@H]1O [VANCOMYCIN] |  |  |  |  |  | 1 (≈ 0.69 µM) | 1 (≈ 0.69 µM) |  |  |  |  |  |  |  |  |  |  |  |
